From PubChem
In the library only some 3.4% were active in any assay of this set; here they are far more common.
GPR7 antag – antagonists of human GPR7 (neuropeptides B/W receptor 1). GPR7-expressing cells, fluorescence antagonist assay. inhibition, % at 4.4 µM. 290,000 compounds, 1.1% hits; in the data active means inhibition above about 16%, passing the limit was not always enough;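 further: cells stimulated with the agonist NPW; 0% = agonist with vehicle and 100% = vehicle without agonist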
Target sequence (P48145 whole entry, looked up): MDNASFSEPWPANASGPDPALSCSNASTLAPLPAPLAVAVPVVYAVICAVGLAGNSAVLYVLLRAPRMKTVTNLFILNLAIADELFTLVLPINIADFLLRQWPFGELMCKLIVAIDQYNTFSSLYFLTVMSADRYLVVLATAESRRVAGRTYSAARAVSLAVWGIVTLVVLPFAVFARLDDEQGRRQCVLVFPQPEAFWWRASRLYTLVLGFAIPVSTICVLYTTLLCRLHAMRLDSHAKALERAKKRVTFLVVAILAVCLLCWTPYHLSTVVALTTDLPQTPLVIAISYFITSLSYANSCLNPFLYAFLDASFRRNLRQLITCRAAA
LANA-H2B inh – blocks KSHV LANA binding to histone H2A/H2B; Q9QR71; cell-free LANA-H2A/H2B peptide, fluorescence polarization; inhibition, % (test concentration not listed); 320,000 compounds, 0.6% hits; AID 2629; in the data active means inhibition mostly above about 10%, no sharp cut-off; inactive means mostly below about 6.7%
zfTRPN1 agonist – zebrafish TRPN1 (NompC) channel agonism | activation, % at 3 µM | 220,000 compounds, 0.18% hits | HEK293 zebrafish TRPN1-YFP, Fluo-8 calcium fluorescence; 100% = response to 87 µM carbachol;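 active means activation above its plate's cutoff, the mean activation of test wells on that plate plus 3 SD, cut at about 19% in these data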;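 further: 0% = DMSO alone and 100% = 87 µM carbachol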
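Material: zebrafish TRPN1-YFP in HEK293 cells. Doses: one dose of 3 µM, 0.3% DMSO. Incubation: dye 1 h 37 °C plus 30 min RT. Measured by: intracellular calcium fluorescence with Fluo-8.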
TAAR1 antag – antagonists of human TAAR1; 360,000 compounds, 1.5% hits; Q96RJ0; CHO RD-HGA16 TAAR1, Fluo-8 calcium fluorescence, antagonist; AID 624466; inhibition, % at 3 µM;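 active means inhibition above a per-plate cutoff, the mean inhibition of test compounds on that plate plus 3 SD, cut at about 49% in these data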;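 further: 0% = DMSO plus EC80 beta-PEA response and 100% = DMSO alone without agonist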
Target sequence (Q96RJ0 whole entry, looked up): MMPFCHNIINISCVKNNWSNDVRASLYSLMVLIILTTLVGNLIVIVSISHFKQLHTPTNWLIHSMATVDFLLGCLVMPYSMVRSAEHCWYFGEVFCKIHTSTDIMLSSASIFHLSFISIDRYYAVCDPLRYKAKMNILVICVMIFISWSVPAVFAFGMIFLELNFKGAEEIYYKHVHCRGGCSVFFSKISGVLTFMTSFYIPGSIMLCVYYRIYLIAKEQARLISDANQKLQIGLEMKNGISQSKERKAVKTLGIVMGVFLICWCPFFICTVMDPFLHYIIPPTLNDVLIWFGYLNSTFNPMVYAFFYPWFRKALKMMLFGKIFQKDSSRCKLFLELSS
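System: CHO RD-HGA16 cells bearing hTAAR1. Reagent: EC80 β-phenethylamine stimulus. Schedule: seeding 17-24 h prior, 75-min 37 °C, 30-min RT dye loading. Signal: Fluo-8 intracellular calcium dye fluorescence, real-time kinetic reads. Read-out: % inhibition from peak post-agonist over basal fluorescence ratio. Benchmarks: vehicle wells and EC80 agonist wells. Replicates: n of 1.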
TAAR1 ag – human TAAR1 agonism; AID 624467; Q96RJ0; 360,000 compounds, 0.99% hits; CHO RD-HGA16 TAAR1, Fluo-8 calcium fluorescence; vehicle wells 0%, saturating PEA agonist 100%; activation, % at 3 µM;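 active means activation above the mean activation of all test compounds in the run plus 3 SD, cut at about 38% in these data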
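test system = CHO RD-HGA16 cells carrying human TAAR1 plus Gα16 | schedule = 17-24 h seeding, 75 min 37 °C dye, 30 min RT | compound dosing = 3 µM single concentration | control set = DMSO and PEA EC100 | replicates = n 1 | signal = Fluo-8 fluorescence, 5 s baseline then 140 s kinetic read | measure = percent activation vs PEA EC100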
TRPML3 ag – human mucolipin-3 channel agonism; Q8TDD5; HEK293 TRPML3-YFP, Fluo-8 calcium fluorescence; 100% = the carbachol control signal; activation, % at 3 µM; 220,000 compounds, 0.29% hits;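 active means activation above its plate's cutoff, the mean activation of the plate's test wells plus 3 SD, cut at about 12% in these data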;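 further: 0% = DMSO only wells and 100% = carbachol wells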
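Test system: HEK293 cells stably carrying human TRPML3-YFP; Doses: single dose, 3 µM final nominal compound, 0.3% DMSO final; Schedule: dye loading 1 h 37 °C then 30 min ambient, 125 s read; Technique: Fluo-8 calcium fluorescence; Benchmarks: high control carbachol 87 µM, low control DMSO.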
TAAR1 ag conf – confirmation of human TAAR1 agonists | shares compounds with TAAR1 ag | CHO RD-HGA16 TAAR1, Fluo-8 calcium fluorescence; scaled: DMSO 0%, maximal phenethylamine 100% | activation, % at 3 µM | 2,400 compounds, 82% hits | AID 651783;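 active means activation above a cutoff set at the run's mean compound activation plus 3 SD, cut at about 39% in these data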
Ga16 ag counter – nonselective agonism, TAAR1 counter-screen; shares compounds with TAAR1 ag; CHO-Ga16 parental, Fluo-8 calcium fluorescence; normalized to maximal ATP response, DMSO zero; activation, % at 3 µM; 2,400 compounds, 50% hits;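 active means activation above the run cutoff, the mean activation over all tested wells plus 3 SD, cut at about 12% in these data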;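 further: 0% = DMSO wells and 100% = maximal ATP response on the peak over basal ratio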
TAAR1 desensitize – TAAR1 response desensitization, agonist counter-screen | CHO RD-HGA16 hTAAR1, Fluo-8 calcium, beta-PEA response inhibition | 2,400 compounds, 46% hits | AID 651951 | inhibition, % at 3 µM | shares compounds with TAAR1 ag;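 active means inhibition above the run cutoff, the mean inhibition of all test compounds plus 3 SD, cut at about 49% in these data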;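 further: beta-PEA stimulus applied at its EC80; loss of beta-PEA calcium signal after compound pretreatment read as receptor desensitization; 0% = DMSO with beta-PEA at EC80 and 100% = DMSO alone without agonist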
Ga16 antag count – counter-screen for TAAR1 agonists: nonselective Ga16 antagonists | inhibition, % at 3 µM | AID 651952 | CHO-Ga16 ATP-induced calcium, Fluo-8 fluorescence | shares compounds with TAAR1 ag | 2,400 compounds, 39% hits;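 active means inhibition above the plate's mean compound inhibition plus 3 SD, computed per plate, cut at about 22% in these data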;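 further: 0% = EC80 ATP with DMSO and 100% = DMSO wells without ATP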
* marks the source's active call; other numbers are inactive results.

`COc1ccccc1/C=C1\SC(=S)N(CCC(=O)NNC(=O)c2ccccc2OC)C1=O` gave GPR7 antag -2, LANA-H2B inh 9, TAAR1 antag 5 and TAAR1 ag -1.
Screening O=C(NCCc1ccco1)C(=O)NCC1OCCCN1S(=O)(=O)c1ccccc1 (centres undefined) returned GPR7 antag -11, LANA-H2B inh 1, TAAR1 antag 24, TAAR1 ag 66*, TAAR1 ag conf 36, Ga16 ag counter 6, TAAR1 desensitize 10 and Ga16 antag count 9.
`C=C(CCO)C1=CCN(S(=O)(=O)C(C)(C)C)[C@H]1CCO` gave TAAR1 antag -22 and TAAR1 ag 1.
Cc1onc(-c2ccccc2)c1C(=O)NNC(=S)NC(=O)/C=C/c1ccccc1 was read as GPR7 antag -2, LANA-H2B inh 3, zfTRPN1 agonist 4, TAAR1 antag 55*, TAAR1 ag 136*, TRPML3 ag 2, TAAR1 ag conf 149*, Ga16 ag counter 126*, TAAR1 desensitize 90* and Ga16 antag count 61*.
`Cc1cc(NC(=O)C2CCCC2)n(-c2nc3ccccc3[nH]2)n1` gave GPR7 antag -5, LANA-H2B inh -2, zfTRPN1 agonist 1, TAAR1 antag 5, TAAR1 ag 56*, TRPML3 ag -1, TAAR1 ag conf -1, Ga16 ag counter -1, TAAR1 desensitize 7 and Ga16 antag count 17.
`CC(=O)c1sc2nc(SCC(=O)NCCc3ccccc3)[nH]c(=O)c2c1C` gave GPR7 antag -17, LANA-H2B inh 4, TAAR1 antag 43, TAAR1 ag 90*, TAAR1 ag conf 97*, Ga16 ag counter 19*, TAAR1 desensitize 56* and Ga16 antag count -1.
CCC(=NCCc1ccc(OC)c(OC)c1)C1=C(O)CC(C)(C)CC1=O was read as GPR7 antag -2, LANA-H2B inh 3, zfTRPN1 agonist 1, TAAR1 antag -15, TAAR1 ag 2 and TRPML3 ag 1.
Screening CCOc1cc(C(C(=O)NCC2CCCO2)N(C(=O)Cn2nnc3ccccc32)c2ccccc2OC)ccc1O (centres undefined) returned GPR7 antag -16, LANA-H2B inh -3, TAAR1 antag 7 and TAAR1 ag 5.
Cc1ccc(NC(=O)CCCCCC2NC(=O)NC2C)cc1 (centres undefined) was read as GPR7 antag 10, LANA-H2B inh -3, zfTRPN1 agonist -2 and TRPML3 ag 0.
Screening C=CCN=C1N[C@@H](c2cccc(C(F)(F)F)c2)C(C(=O)OC)=C(C)N1CC returned GPR7 antag 2, LANA-H2B inh 5, TAAR1 antag 15 and TAAR1 ag 4.
`N#Cc1ccc(OCCCN2CCC(C(O)(c3ccccc3)c3ccccc3)CC2)cc1` gave TAAR1 antag 25, TAAR1 ag 40*, TAAR1 ag conf 54*, Ga16 ag counter 18*, TAAR1 desensitize 27 and Ga16 antag count 17.
O=C(Nc1cccnc1)c1ccc(Cl)c(Cl)c1 was read as GPR7 antag -14, LANA-H2B inh -3, TAAR1 antag 10, TAAR1 ag 47*, TAAR1 ag conf 41*, Ga16 ag counter 42*, TAAR1 desensitize 15 and Ga16 antag count 12.
`O=C(CNC(=O)c1ccccc1Cl)N/N=C/C=C/c1ccccc1` gave GPR7 antag -7, LANA-H2B inh -2, zfTRPN1 agonist 3, TRPML3 ag 0, Ga16 ag counter 3 and Ga16 antag count 9.
`COc1ccc(C2=Nc3ccccc3N(C(=O)c3ccc4ncccc4c3)C2C(=O)NC(C)(C)C)cc1` (centres undefined) gave TAAR1 antag -4 and TAAR1 ag -2.
`O=C(Cc1cccs1)NCc1ccc2c(c1)OCO2` gave GPR7 antag -5, LANA-H2B inh 3, zfTRPN1 agonist 0, TAAR1 antag 9, TAAR1 ag 2 and TRPML3 ag 0.
For CN(CC(=O)Nc1ccccc1C(F)(F)F)Cc1c(O)ccc2ccccc12 the results were GPR7 antag -17, LANA-H2B inh 0, TAAR1 antag -6, TAAR1 ag 66*, TAAR1 ag conf 30, Ga16 ag counter 5, TAAR1 desensitize 4 and Ga16 antag count 11.
CCCCCCOc1ccc(/C(C)=N/NC2=NCCN2)cc1 was read as GPR7 antag 1, LANA-H2B inh -7, TAAR1 antag 21, TAAR1 ag 63*, TAAR1 ag conf 48*, Ga16 ag counter 23*, TAAR1 desensitize 37 and Ga16 antag count 24*.
Screening CCOCCCNC(=O)C(NC(=O)c1ccccc1O)c1ccc(C)cc1 (centres undefined) returned GPR7 antag -13, LANA-H2B inh 1, zfTRPN1 agonist 1, TAAR1 antag -2, TAAR1 ag 11 and TRPML3 ag 1.
`Oc1ccccc1-c1nnc(COc2ccccc2)o1` gave GPR7 antag 5, LANA-H2B inh -5, zfTRPN1 agonist -1, TAAR1 antag 9, TAAR1 ag 1 and TRPML3 ag 0.
O=C(CN1C(=O)NC2(CCCc3ccccc32)C1=O)Nc1cc(F)ccc1F (centres undefined) was read as LANA-H2B inh -3, TAAR1 antag -21 and TAAR1 ag 4.
`COC(=O)[C@]12C[C@H](CC(=O)NCc3cccs3)C(=O)N(CCC3=CCCCC3)C1=C[C@H](COCc1ccccc1)O[C@@H]2C` gave TAAR1 antag -6 and TAAR1 ag -1.
Screening Cc1ccccc1OCC(=O)N1CCc2ccccc2C1 returned GPR7 antag 8, LANA-H2B inh -1, TAAR1 antag 19, TAAR1 ag 42*, TAAR1 ag conf 88*, Ga16 ag counter 2, TAAR1 desensitize 31 and Ga16 antag count -3.
